Results filed as inconclusive are left out.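 How the source made its calls, unless noted: active means viability at or below 27.92% in each of two runs, the all-compound median minus 4 SD; inconclusive means no clear call, values can overlap the other calls; inactive means the rest.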
Assays:
[1] = OD615 S. cerevisiae growth inhibition, permissive medium, pilot counter-assay, permissive growth control for S. cerevisiae lifespan shortening project (AID 705;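 active means growth inhibition above 25% in both replicates, a cutoff set 3 SD above the mean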); details: OD615, 24 h, at 10 µM, stronger effect = higher value
Procedure, shortened: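 System: Engineered DeaD yeast | Buffer or medium: SC raffinose/galactose permissive medium | Doses: 10 µM single dose, 0.25% DMSO | Times: 24 h exposure, 30 °C | Measured by: OD615 turbidity read | Read-out: Yeast growth inhibition indicated by reduced 24 h OD615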

[2] = Restrictive medium S. cerevisiae growth inhibition, OD615, pilot screen of yeast lifespan reduction project, restrictive growth control (AID 706;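 active means growth inhibition above a set limit, 3 SD over mean compound inhibition, in both replicates, cut at about 43% in these data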;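 further: modified DeaD lifespan yeast strain shifted to restrictive glucose medium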); details: OD615, 48 h, at 10 µM, stronger effect = higher value
Procedure, shortened: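 Assay system: engineered S. cerevisiae DeaD strain; Buffer or medium: CSMM-D glucose medium; Dosing: 10 µM compound, 0.25% DMSO; Times: cell pre-growth 4 h, compound exposure 48 h, 30 °C; Detection: absorbance (optical density) measured at 615 nm.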

[3] = viability gain of MRP-1-high H69AR cells under doxorubicin, pilot screen, MRP-1 activator project, CellTiter-Glo, duplicate (AID 807;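 active means viability increase at or above a cutoff of the median across tested compounds plus 3 SD, cut at about 8.5% in these data, passing the limit was not always enough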;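 further: compound pretreatment 18-22 h then 72 h combined with doxorubicin; 0% = doxorubicin alone and 100% = vehicle without doxorubicin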); details: H69AR viability with doxorubicin, CellTiter-Glo luminescence; at 10 µM; stronger effect = higher value
[4] = growth suppression of beta-catenin knockout HCT116, pilot screen, human colon tumor cells (AID 823;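 active means cell viability at or below a set limit in both duplicate runs, the limit being the all-compound median minus 4 SD, cut at about 23% in these data, passing the limit was not always enough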;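 further: 0% = wells killed by 20 µM Hyamine and 100% = untreated DMSO cell wells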); details: CellTiter-Glo, 60 h, at 10 µM, stronger effect = lower value
[5] = growth suppression of PTEN-deleted HCT116, pilot screen, cell-based, HCT116 clonal line, CellTiter-Glo (AID 824); details: 60 h, at 10 µM, stronger effect = lower value;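 further: 0% = 20 µM Hyamine control and 100% = vehicle cell control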
[6] = inhibitors of the yeast RAM network, pilot screen, dse1pr::URA3 reporter, 5-FOA selection (AID 869;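 active means inhibition over a set limit, the all-compound mean plus 3 SD, in both replicate runs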;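 further: 0% = DMSO wells with no growth and 100% = 10 µM 1-NA-PP1 with full growth; RAM network block rescues cells from 5-FOA so hits raise OD615 growth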); details: S. cerevisiae dse1pr::URA3 5-FOA growth, OD615, 2 d; at 10 µM; stronger effect = higher value; strain carries analog-sensitive mutant Cbk1 kinase
[7] = RAM signaling pathway blockade in yeast – S. cerevisiae, Pdr1DBD-CYC8 efflux-inhibited sensitized strain, primary screen (AID 1298;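 active means RAM network inhibition above 8.4% in each of two replicates, 3 SD over the compound average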;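 further: 0% = DMSO untreated cells without growth and 100% = 10 µM 1-NA-PP1 full growth; higher means more yeast growth rescued from 5-FOA killing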); details: S. cerevisiae cbk1-as DSE1-URA3 strain, 5-FOA growth OD615, 2 d; at 50 µM; stronger effect = higher value

CC(NC(=O)c1cccnc1)C(c1cccs1)N1CCN(C)CC1 (configuration not stated)
inactive: growth inhibition [1] -4.91% | growth inhibition [2] 5.15% | viability increase [3] 0.3% | viability [4] 98.2% | viability [5] 95% | inhibition [6] 0.955% | RAM network inhibition [7] 4.79%

O=C(CCNS(=O)(=O)c1cccc2nonc12)NCCc1ccc(Cl)cc1
inactive: growth inhibition [1] -2.56% | growth inhibition [2] -9.13% | viability increase [3] 5.07% | viability [4] 90% | viability [5] 101% | inhibition [6] -0.08% | RAM network inhibition [7] 3%

COc1ccc(OC)c(NC(=O)C2CCCNC2=O)c1 (configuration not stated)
inactive: growth inhibition [1] -6.08% | growth inhibition [2] -1.6% | viability increase [3] -1.67% | viability [4] 95.1% | viability [5] 94.5% | inhibition [6] 1.33% | RAM network inhibition [7] 1.33%

CS/C(=N\S(=O)(=O)c1ccc(N)cc1)NS(=O)(=O)c1cccs1
inactive: growth inhibition [1] -0.825% | growth inhibition [2] -11.5% | viability increase [3] -0.88% | viability [4] 103% | viability [5] 102% | inhibition [6] 0.23% | RAM network inhibition [7] 3.11%

COC(=O)C(C(=O)OC)C(C(C)C)C(C(=O)OC)C(=O)OC
inactive: growth inhibition [1] -8.23% | growth inhibition [2] -9.04% | viability increase [3] -1.49% | viability [4] 101% | viability [5] 98.2% | inhibition [6] 1.07% | RAM network inhibition [7] 3.68%

CCc1ccc(-c2nc(CN3CCCC(C(=O)O)C3)c(C)o2)cc1 (configuration not stated)
inactive: growth inhibition [1] 2.06% | growth inhibition [2] -4.83% | viability increase [3] 1.14% | viability [4] 97.6% | viability [5] 101% | inhibition [6] -0.145% | RAM network inhibition [7] 2.81%

O=C(Cn1cc2c(n1)CCCC2)N1CCCc2ccccc21
inactive: growth inhibition [1] 1.09% | growth inhibition [2] 4.04% | viability increase [3] -1.6% | viability [4] 98.6% | viability [5] 100% | inhibition [6] 0.85% | RAM network inhibition [7] 1.48%

CCOCCCNC(=O)C(NC(=O)CC1NC(=O)NC1=O)c1ccc(Cl)cc1 (configuration not stated)
inactive: growth inhibition [1] -4.46% | growth inhibition [2] 1.68% | viability increase [3] 0.89% | viability [4] 107% | viability [5] 96.1% | inhibition [6] 2.61% | RAM network inhibition [7] 1.81%

Cc1ccc(OCCNC(=O)c2ccco2)cc1C
inactive: growth inhibition [1] 0.475% | growth inhibition [2] -5.61% | viability increase [3] -1.46% | viability [4] 102% | viability [5] 101% | inhibition [6] 1.63% | RAM network inhibition [7] -1.46%

CSc1ccc(S(=O)(=O)Nc2ccc3c(c2)OCCO3)cc1
inactive: growth inhibition [1] -3.2% | growth inhibition [2] -11% | viability increase [3] -3.95% | viability [4] 62.2% | viability [5] 71.9% | inhibition [6] 1.67% | RAM network inhibition [7] -0.87%

COc1ccc(C(=O)N2CCN(C(=O)c3ccco3)CC2)cc1
inactive: growth inhibition [1] 1.98% | growth inhibition [2] 6.93% | viability increase [3] -2.64% | viability [4] 100% | viability [5] 98.8% | inhibition [6] 1.56% | RAM network inhibition [7] 4.49%

CCN1c2ccccc2NC2C1C(C(C)=O)C(=O)N2c1ccc(Cl)cc1 (configuration not stated)
inactive: growth inhibition [1] -2.96% | growth inhibition [2] -9.21% | viability increase [3] -5.03% | viability [4] 84.3% | viability [5] 72.2% | inhibition [6] 1.32% | RAM network inhibition [7] 5.6%

COC(=O)c1ccccc1N(Cc1ccccc1)S(C)(=O)=O
inactive: growth inhibition [1] -3.77% | growth inhibition [2] -8.56% | viability increase [3] -4.02% | viability [4] 90.6% | viability [5] 105% | inhibition [6] -0.425% | RAM network inhibition [7] 1.83%

O=C(O)CCCC(=O)NCCCc1ccccc1
inactive: growth inhibition [1] -6.08% | growth inhibition [2] 3.99% | viability increase [3] -2.85% | viability [4] 98.5% | viability [5] 89.8% | inhibition [6] 1.02% | RAM network inhibition [7] 2.45%

O=C(CCS(=O)(=O)c1cccs1)N1CCCC1
inactive: growth inhibition [1] -1.4% | growth inhibition [2] -7.61% | viability increase [3] -1.26% | viability [4] 94% | viability [5] 96.2% | inhibition [6] 2.58% | RAM network inhibition [7] 1.19%

CN1C(=O)/C(=C2\SC(=S)N(C(CCC(=O)O)C(=O)O)C2=O)c2ccccc21 (configuration not stated)
inactive: growth inhibition [1] 2.35% | growth inhibition [2] -1.85% | viability increase [3] -2.67% | viability [4] 107% | viability [5] 98.8% | inhibition [6] 1.11% | RAM network inhibition [7] 0.96%

c1ccc(-n2ncc3c(NCc4cccnc4)ncnc32)cc1
inactive: growth inhibition [1] -9.01% | growth inhibition [2] 2.41% | viability increase [3] 3.3% | viability [4] 88.1% | viability [5] 83.6% | inhibition [6] 2.49% | RAM network inhibition [7] 0.31%

C=CCNC(=O)c1c(Cl)cccc1Cl
inactive: growth inhibition [1] -12.2% | growth inhibition [2] 3.24% | viability increase [3] -1.31% | viability [4] 90.5% | viability [5] 97.3% | inhibition [6] 0.94% | RAM network inhibition [7] 3.89%

Cc1noc(NS(=O)(=O)c2ccc(NC(=O)c3cnc4scc(C)n4c3=O)cc2)c1C
inactive: growth inhibition [1] -2.39% | growth inhibition [2] -5.18% | viability increase [3] 1.99% | viability [4] 101% | viability [5] 101% | inhibition [6] 2.61% | RAM network inhibition [7] 6.1%

CCOc1cccc(C(=O)Nc2cccc(-c3nnc(-c4ccccc4)o3)c2)c1
inactive: growth inhibition [1] -8.09% | growth inhibition [2] 6.69% | viability increase [3] -3% | viability [4] 51.9% | viability [5] 48.5% | inhibition [6] 0.02% | RAM network inhibition [7] 2.46%

Nc1ccc(OCc2ccccc2)cc1
inactive: growth inhibition [1] -14.4% | growth inhibition [2] -9.93% | viability increase [3] -4.17% | viability [4] 98.7% | viability [5] 89.4% | inhibition [6] 1.9% | RAM network inhibition [7] 5.27%

COc1ccc(CN2C(=O)CCC2(C)C(=O)NC2CCCC2)c(OC)c1 (configuration not stated)
inactive: growth inhibition [1] -5.04% | growth inhibition [2] -4.46% | viability increase [3] 0.91% | viability [4] 105% | viability [5] 101% | inhibition [6] 0.71% | RAM network inhibition [7] 2.04%

Fc1cccc(CSc2nc3ccncc3[nH]2)c1
inactive: growth inhibition [1] -13.4% | growth inhibition [2] -9.72% | viability increase [3] -0.81% | viability [4] 94.9% | viability [5] 79.7% | inhibition [6] 1.6% | RAM network inhibition [7] 7.53%

Nc1c(NCc2ccccc2F)c(=O)[nH]c(=O)n1Cc1ccccc1
inactive: growth inhibition [1] 0.38% | growth inhibition [2] -8.14% | viability increase [3] -1.53% | viability [4] 106% | viability [5] 100% | inhibition [6] 0.67% | RAM network inhibition [7] 1%

CC1Cc2nc(SCC(=O)NCc3ccco3)n(Cc3ccccc3)c(=O)c2S1 (configuration not stated)
inactive: growth inhibition [1] -6.15% | growth inhibition [2] -15.7% | viability increase [3] -6.41% | viability [4] 91.1% | viability [5] 87.3% | inhibition [6] 3.45% | RAM network inhibition [7] 3.84%

COc1ccccc1N1CCN(C(=O)COc2ccc(C)cc2Br)CC1
inactive: growth inhibition [1] -7.34% | growth inhibition [2] -9.51% | viability increase [3] -1.4% | viability [4] 83.5% | viability [5] 72.4% | inhibition [6] -0.16% | RAM network inhibition [7] 2.61%

COc1ccc(C2C3=C(Nc4ncnn42)c2ccccc2CCC3)cc1 (configuration not stated)
inactive: growth inhibition [1] -12.5% | growth inhibition [2] -17.7% | viability increase [3] -1.45% | viability [4] 91.7% | viability [5] 89.1% | inhibition [6] 1.9% | RAM network inhibition [7] 3.32%

COc1ccc(C)cc1NC(=O)CSc1nnc(-c2ccco2)n1Cc1ccco1
inactive: growth inhibition [1] -0.8% | growth inhibition [2] 10.4% | viability increase [3] -2.06% | viability [4] 99.8% | viability [5] 90.8% | inhibition [6] 2.08% | RAM network inhibition [7] 6.62%

O=C(CN1CCOc2ccccc21)NCc1ccc(F)cc1
inactive: growth inhibition [1] -29.5% | growth inhibition [2] 2.98% | viability increase [3] -5.89% | viability [4] 91.4% | viability [5] 85.8% | inhibition [6] 0.305% | RAM network inhibition [7] -0.84%

Nc1nonc1/C(=N/O)N1CCN(CCO)CC1
inactive: growth inhibition [1] 1.46% | growth inhibition [2] -1.22% | viability increase [3] 0% | viability [4] 104% | viability [5] 100% | inhibition [6] 1.46% | RAM network inhibition [7] 0.95%

COc1ccc(-c2nc(CS(=O)CC(=O)NC3CCCc4ccccc43)c(C)o2)cc1OC (configuration not stated)
inactive: growth inhibition [1] -8.29% | growth inhibition [2] 3.54% | viability increase [3] -2.94% | viability [4] 84.5% | viability [5] 90.9% | inhibition [6] 1.64% | RAM network inhibition [7] 8.66%

CC1=C(C(=O)OC(C)C)C(c2cccnc2)n2ncnc2N1 (configuration not stated)
inactive: growth inhibition [1] -6.7% | growth inhibition [2] -11% | viability increase [3] 0.27% | viability [4] 101% | viability [5] 100% | inhibition [6] 0.07% | RAM network inhibition [7] 5.02%

CCC(C)NC(=O)c1cnc2n(c1=O)CCS2 (configuration not stated)
inactive: growth inhibition [1] 0.08% | growth inhibition [2] -1.8% | viability increase [3] 1.88% | viability [4] 103% | viability [5] 103% | inhibition [6] 1.18% | RAM network inhibition [7] 1.25%

CCCc1cc(C(=O)Nc2sc(C)c(CC)c2C#N)no1
inactive: growth inhibition [1] -6.42% | growth inhibition [2] -11.2% | viability increase [3] 2.26% | viability [4] 102% | viability [5] 101% | inhibition [6] 1.42% | RAM network inhibition [7] 0.53%

Cn1c(=NC(=O)C2CC2)sc2cccc(F)c21
inactive: growth inhibition [1] -10.3% | growth inhibition [2] 8.25% | viability increase [3] -4.82% | viability [4] 88.3% | viability [5] 89% | inhibition [6] 0.96% | RAM network inhibition [7] 6.98%

CC(C)(C)SCCNS(=O)(=O)c1ccc(F)cc1
inactive: growth inhibition [1] -4.57% | growth inhibition [2] 3.38% | viability increase [3] 0.35% | viability [4] 94.2% | viability [5] 89.5% | inhibition [6] 0.725% | RAM network inhibition [7] 0.56%

Source: PubChem BioAssay
